Results reported in ChEMBL document CHEMBL3352463, “Brain-penetrant, orally bioavailable microtubule-stabilizing small molecules are potential candidate therapeutics for Alzheimer's disease and related tauopathies” (J Med Chem, 2014).
Activity calls are given as the source filed them. No cut-off for these calls is given here.

Legend:
[1] = system: QBI293; assay: Induction of microtubule stabilization in human QBI293 cells assessed as increase in acetylated alpha-tubulin at 1 uM after 4 hrs by ELISA relative to vehicle treated control; type: cell-based
Method in brief: (§1)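 QBI293 cells exposed to compound at 1 μM. Acetylated α-tubulin expressed as fold-change over vehicle-treated cells and over cells given 0.1 μM cevipabulin as positive control. Significance by two-tailed t-test.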

[2] = molecular target: ATP-dependent translocase ABCB1 (Homo sapiens, UniProt P08183); assay: Inhibition of human P-glycoprotein expressed in NCI/ADR-RES cells assessed as reduction of calcein-AM transport after 20 mins by fluorescence assay; type: cell-based
[3] = Ratio of AUC for free drug level in brain to plasma in CD1 mouse at 5 mg/kg, ip after 1 hr by LC-MS/MS system; type: ADME, organism-based; design: dose 5 mg/kg, route intraperitoneal; settings: brain and plasma
[4] = system: QBI293; assay: Induction of microtubule stabilization in human QBI293 cells assessed as increase in acetylated alpha-tubulin at 0.1 uM after 4 hrs by ELISA relative to vehicle treated control; type: cell-based
[5] = system: Mus musculus; assay: Induction of microtubule stabilization in wild type mouse assessed as increase in acetylated alpha-tubulin level in brain at 1 mg/kg, ip after 4 to 6 days; type: functional, organism-based; design: dose 1 mg/kg
Method in brief: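 Wild-type mice (n = 3 per group) dosed 1 mg/kg ip once daily for 4 or 6 days; acetylated α-tubulin measured in brain homogenates, expressed relative to controls; significance by ANOVA with Dunnett's multiple comparison test.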

[6] = Drug level in CD1 mouse plasma at 5 mg/kg, ip after 1 hr by LC-MS/MS system; type: ADME, organism-based; design: dose 5 mg/kg, route intraperitoneal
Method in brief: (§2)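 2-month-old CD1 mice (about 20 g) given 5 mg/kg ip; brain and plasma sampled at 1 h. Hemispheres sonicated in 10 mM ammonium acetate pH 5.7 (1:2 w/v); plasma from EDTA blood spun 4500g, 10 min, 4 °C. Acetonitrile extraction, then UPLC-MS/MS in positive ESI MRM mode. Quantified against spiked standard curves at 0.005–5 μM in matching matrix.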

[7] = system: QBI293; assay: Induction of microtubule stabilization in human QBI293 cells assessed as increase in acetylated alpha-tubulin at 1 uM after 4 hrs by ELISA relative to 0.1 uM treated triazolopyrimidines cevipabulin; type: cell-based; method in brief: as §1
[8] = Ratio of AUC for drug level in brain to plasma in CD1 mouse at 5 mg/kg, ip after 1 hr by LC-MS/MS system; type: ADME, organism-based; design: dose 5 mg/kg, route intraperitoneal; settings: brain and plasma, read-out: Ratio AUC
Method in brief: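 2-month-old CD1 mice given 5 mg/kg ip; brain hemispheres (homogenized 1:2 w/v in 10 mM ammonium acetate pH 5.7) and EDTA plasma collected over a 16 h time course. Acetonitrile-precipitated supernatants quantified by LC-MS/MS (MRM, positive ESI) with spiked standard curves 0.005–5 μM.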

[9] = Drug level in CD1 mouse brain at 5 mg/kg, ip after 1 hr by LC-MS/MS system; type: ADME, organism-based; design: dose 5 mg/kg, route intraperitoneal; settings: read-out: Drug uptake; method in brief: as §2
[10] = Ratio of drug level in brain to plasma in CD1 mouse at 5 mg/kg, ip after 1 hr by LC-MS/MS system
[11] = Ratio of drug level in brain to plasma in CD1 mouse at 5 mg/kg, ip after 1 hr by LC-MS/MS system; type: ADME, organism-based; design: dose 5 mg/kg, route intraperitoneal; settings: brain and plasma, read-out: BPR
Method in brief: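 CD1 mice (2 months, about 20 g) dosed 5 mg/kg ip; brain and plasma taken at 1 h. Each extracted with acetonitrile and measured by LC-MS/MS MRM against matrix standard curves (0.005–5 μM). Value is the brain concentration divided by the plasma concentration.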

[12] = Elimination half life in CD1 mouse brain at 5 mg/kg, ip after 1 hr by LC-MS/MS system; type: ADME, organism-based; design: dose 5 mg/kg, route intraperitoneal; settings: read-out: beta t1/2 (converted)
Method in brief: (§3)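 Female? no—2-month-old CD1 mice (20 g average) given 5 mg/kg ip; plasma (EDTA blood, centrifuged 4500g, 10 min, 4 °C) and brain hemispheres (homogenized in 10 mM ammonium acetate pH 5.7) sampled over 16 h. Acetonitrile extraction, LC-MS/MS by MRM against spiked standard curves (0.005–5 μM). Half-life from elimination rate constant, slope of ln concentration vs time at 4, 8 and 16 h.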

[13] = Elimination half life in CD1 mouse plasma at 5 mg/kg, ip after 1 hr by LC-MS/MS system; type: ADME, organism-based; design: dose 5 mg/kg, route intraperitoneal; settings: read-out: beta t1/2 (converted); method in brief: as §3
[14] = system: QBI293; assay: Induction of microtubule stabilization in human QBI293 cells assessed as increase in acetylated alpha-tubulin at 100 nM after 4 hrs by immunofluorescence assay relative to control; type: cell-based
Method in brief: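 QBI293 cells incubated 4 h with test compound (100 nM), colchicine (1 μM) or no compound; acetylated α-tubulin visualized by immunofluorescence to assess microtubule number/organization.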

ATP-dependent translocase ABCB1, sequence (P08183 whole entry): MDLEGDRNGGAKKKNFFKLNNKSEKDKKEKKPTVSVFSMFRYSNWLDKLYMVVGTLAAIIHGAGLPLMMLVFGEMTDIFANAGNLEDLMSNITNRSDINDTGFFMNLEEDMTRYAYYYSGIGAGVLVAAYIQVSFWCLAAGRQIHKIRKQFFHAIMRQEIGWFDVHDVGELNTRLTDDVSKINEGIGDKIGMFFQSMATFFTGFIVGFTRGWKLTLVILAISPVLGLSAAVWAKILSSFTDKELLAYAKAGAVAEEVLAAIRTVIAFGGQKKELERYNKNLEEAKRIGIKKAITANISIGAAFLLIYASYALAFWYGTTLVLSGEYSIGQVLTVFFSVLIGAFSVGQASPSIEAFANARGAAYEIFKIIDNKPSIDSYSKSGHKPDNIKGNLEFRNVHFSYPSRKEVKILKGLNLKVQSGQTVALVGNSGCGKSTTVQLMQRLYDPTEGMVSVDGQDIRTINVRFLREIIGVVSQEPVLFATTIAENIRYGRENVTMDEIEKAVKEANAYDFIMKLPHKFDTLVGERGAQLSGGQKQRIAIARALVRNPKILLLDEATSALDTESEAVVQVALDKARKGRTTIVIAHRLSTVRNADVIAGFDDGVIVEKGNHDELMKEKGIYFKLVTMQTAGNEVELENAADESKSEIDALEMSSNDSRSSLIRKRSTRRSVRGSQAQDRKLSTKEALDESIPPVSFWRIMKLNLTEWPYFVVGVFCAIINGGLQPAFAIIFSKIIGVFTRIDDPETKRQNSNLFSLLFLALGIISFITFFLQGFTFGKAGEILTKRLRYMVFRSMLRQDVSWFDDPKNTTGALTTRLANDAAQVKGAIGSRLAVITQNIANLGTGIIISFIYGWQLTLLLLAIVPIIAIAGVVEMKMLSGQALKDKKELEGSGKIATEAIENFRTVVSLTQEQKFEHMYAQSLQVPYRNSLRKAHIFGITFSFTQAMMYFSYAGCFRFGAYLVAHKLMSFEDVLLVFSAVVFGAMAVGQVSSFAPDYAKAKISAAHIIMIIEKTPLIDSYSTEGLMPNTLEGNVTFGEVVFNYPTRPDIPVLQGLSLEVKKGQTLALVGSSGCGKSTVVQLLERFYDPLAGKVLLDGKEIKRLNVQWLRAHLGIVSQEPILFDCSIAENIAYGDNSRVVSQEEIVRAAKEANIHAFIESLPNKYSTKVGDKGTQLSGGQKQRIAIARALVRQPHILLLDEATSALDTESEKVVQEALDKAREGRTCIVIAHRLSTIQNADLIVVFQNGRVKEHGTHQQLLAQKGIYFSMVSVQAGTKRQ

| SMILES | fold change (FC) [1] | concentration at 1 h [6] [nM] | fold change (FC) [7] | concentration at 1 h [9] [nM] | BPR [10] | other results |
| --- | --- | --- | --- | --- | --- | --- |
| Cc1nnc(Cl)c(-c2c(F)cc(F)cc2F)c1-c1ccc(Cl)s1 | 1.3 |  |  |  |  |  |
| CC(C)c1cccc(C(C)C)c1N1C(=O)c2ccc(O)cc2C1=O | 1 |  |  |  |  |  |
| COc1ccc(CCN(C)CCCC(C#N)(c2ccc(OC)c(OC)c2)C(C)C)cc1OC (configuration not stated) |  |  |  |  |  | inhibition (INH) [2]: Active |
| C[C@H](Nc1c(-c2c(F)cc(OCCCN(C)C)cc2F)c(Cl)nc2ncnn12)C(F)(F)F | 9.1 | 4900 | 1.3 | 1300 |  | Kp uu at 1 h [3]: 0.09; fold change (FC) [4]: 2; inhibition (INH) [2]: Not Active; Activity [5]: Active; Kp at 1 h [8]: 0.37 |
| C[C@H](Nc1nc(-c2ccccn2)nc(Cl)c1-c1c(F)cc(F)cc1F)C(F)(F)F | 4.2 | 4300 | 0.9 | 1500 |  |  |
| C[C@H](Nc1nc(-c2cnccn2)nc(Cl)c1-c1c(F)cc(OCCCN(C)C)cc1F)C(F)(F)F | 4.1 | 2500 | 0.5 | 860 | 0.35 |  |
| Fc1cc(F)c(-c2c(Cl)nc(-c3cnccn3)nc2NCC(F)(F)F)c(F)c1 | 1.5 |  |  |  |  |  |
| C[C@H](Nc1c(-c2c(F)cc(OCCCCl)cc2F)c(Cl)nc2ncnn12)C(F)(F)F | 1.2 | 178 |  | 160 | 0.88 |  |
| C[C@H](Nc1c(-c2c(F)cc(OCCCNC(=O)C(C)(C)C)cc2F)c(Cl)nc2ncnn12)C(F)(F)F | 2.4 | 1500 | 0.7 | 170 |  | Kp at 1 h [11]: 0.12 |
| Fc1cc(F)c(-c2c(Cl)nc(-c3ccccn3)nc2NCC(F)(F)F)c(F)c1 | 1.6 |  |  |  |  |  |
| C[C@H](Nc1c(-c2c(F)cc(OCCCN)cc2F)c(Cl)nc2ncnn12)C(F)(F)F | 26.5 | 1300 | 3.4 | 40 | 0.03 | fold change (FC) [4]: 4.2 |
| C[C@H](Nc1c(-c2c(F)cc(OCCCNCC(F)(F)F)cc2F)c(Cl)nc2ncnn12)C(F)(F)F | 2.1 | 160 | 0.6 | 230 | 1.5 |  |
| C[C@H](Nc1c(-c2c(F)cc(OCCCF)cc2F)c(Cl)nc2ncnn12)C(F)(F)F | 1.4 |  |  |  |  |  |
| C[C@H](Nc1c(-c2c(F)cc(OCCCO)cc2F)c(Cl)nc2ncnn12)C(F)(F)F | 10.1 | 29 | 1.2 | 78 | 2.8 |  |
| CN(C)CCCOc1cc(F)c(-c2c(Cl)nc(-c3ccccn3)nc2NCC(F)(F)F)c(F)c1 | 0.9 |  |  |  |  |  |
| C[C@H](Nc1c(-c2c(F)cc(OCCCNc3ccccc3)cc2F)c(Cl)nc2ncnn12)C(F)(F)F | 1 | 75 |  | 120 | 1.6 |  |
| CC(=O)NCCCOc1cc(F)c(-c2c(Cl)nc3ncnn3c2N[C@@H](C)C(F)(F)F)c(F)c1 | 4.5 |  | 1.5 |  |  |  |
| Cc1nnc(Cl)c(-c2c(F)cc(F)cc2F)c1-c1ccc(Cl)cc1 | 1.5 |  |  |  |  |  |
| CC(C)Nc1nc2nccnc2c(Cl)c1-c1c(F)cc(F)cc1F | 1 |  |  |  |  |  |
| C[C@H](Nc1c(-c2c(F)cc(F)cc2F)c(Cl)nc2ncnn12)C(F)(F)F | 1.3 | 2800 | 0.4 | 2400 | 0.8 |  |
| C[C@H](Nc1nc(-c2cnccn2)nc(Cl)c1-c1c(F)cc(F)cc1F)C(F)(F)F | 2.7 | 5000 | 0.9 | 2900 |  | Kp uu at 1 h [3]: 1.7; inhibition (INH) [2]: Not Active; Activity [5]: Active; half-life [12]: 15 h; half-life [13]: 15 h; Kp at 1 h [8]: 0.72 |
| C[C@H](Nc1c(-c2c(F)cc(OCCCN3CCOCC3)cc2F)c(Cl)nc2ncnn12)C(F)(F)F | 4.1 | 1200 | 1.2 | 600 | 0.49 |  |
| CC(C)Nc1c(-c2c(F)cc(F)cc2F)c(Cl)nc2nccnc12 | 1 |  |  |  |  |  |
| CNCCCOc1cc(F)c(-c2c(Cl)nc3ncnn3c2N[C@@H](C)C(F)(F)F)c(F)c1 [CEVIPABULIN] |  | 2500 |  | 92 | 0.037 | inhibition (INH) [2]: Not Active; Activity [14]: Active |
| COc1ccccc1N1CCN(C(=O)c2cc(=O)c3cc(C)cc(C)c3o2)CC1 | 0.9 |  |  |  |  |  |
| CC(=O)N(C)CCCOc1cc(F)c(-c2c(Cl)nc3ncnn3c2N[C@@H](C)C(F)(F)F)c(F)c1 | 1.3 | 200 |  | 20 | 0.15 |  |
| NS(=O)(=O)c1ccc(NC(NC(=O)c2ccc(Br)cc2)C(Cl)(Cl)Cl)cc1 (configuration not stated) | 1 |  |  |  |  |  |
| C/C1=C/C[C@@H](/C(C)=C/c2csc(C)n2)OC(=O)C[C@H](O)C(C)(C)C(=O)[C@H](C)[C@@H](O)[C@@H](C)CCC1 [EPOTHILONE D] |  |  |  |  |  | inhibition (INH) [2]: Active; Activity [14]: Active |
